Laboratory results: ChEMBL document CHEMBL1140334, “Synthesis and structure-activity relationships of pyrazine-pyridine biheteroaryls as novel, potent, and selective vascular endothelial growth factor receptor-2 inhibitors” (J Med Chem, 2005)

Assays:
MRC5 = test: Concentration required to inhibit proliferation of human MRC5 fibroblast cell growth
[1] = Inhibition of protein kinase C gamma
Summary of the method: (§1)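 Radiometric kinase assay. Conditions varied slightly per kinase. Stopped with PBS/100 mM EDTA, read by scintillation counting. IC50 by linear regression of % inhibition, mean of at least two determinations.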

[2] = Inhibition of protein kinase A; summary of the method: as §1
Casein kinase I = test: Inhibition of casein kinase 1; format: protein assay
[3] = molecular target: Glycogen synthase kinase-3 (Homo sapiens, UniProt P49840+P49841); test: Inhibition of glycogen synthase kinase-3; format: protein assay; summary of the method: as §1
HASMC = test: Concentration required to inhibit proliferation of HASMC; details: Homo sapiens
HUVEC [4] = test: Concentration required to inhibit proliferation of HUVEC; details: Homo sapiens
A-375 [5] = test: Concentration required to inhibit proliferation of A375 human amelanotic melanoma cell growth
HCT-116 = test: Concentration required to inhibit proliferation of human HCT116 colon cancer cell growth
HeLa = test: Concentration required to inhibit proliferation of HeLa cell growth; details: Homo sapiens
HUVEC [6] = test: Concentration inhibiting VEGF stimulated (2 ng/well) HUVE cell proliferation; details: Homo sapiens
[7] = Inhibition of cyclin-dependent kinase 1 activity; summary of the method: as §1
[8] = molecular target: T1, Vascular endothelial growth factor receptor 2 (Homo sapiens, UniProt P35968); test: Inhibition of vascular endothelial growth factor receptor 2; summary of the method: as §1
[9] = molecular target: T1, Vascular endothelial growth factor receptor 2; test: Inhibitory concentration (experimental) against vascular endothelial growth factor receptor 2; summary of the method: as §1
Insulin receptor = Insulin receptor (Homo sapiens, UniProt P06213); test: Inhibition of insulin Receptor kinase; summary of the method: as §1
Casein kinase II = Casein kinase II (Homo sapiens, UniProt P19784+P67870+P68400); test: Inhibition of casein kinase 2; format: protein-complex assay; summary of the method: as §1
A-375 [10] = test: The antitumor activity shown by the compound against A375 human melanoma xenografts growing in nude mice (10 mg/kg, i.p.) in terms of mean day of survival; format: functional, Mus musculus
Summary of the method: (§2)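 Female nude mice carried subcutaneous flank implants of 1 mm3 A375 fragments and were pair-matched on day 1 at tumors of 62-126 mg. Dosing was i.p. once daily for 30 days, in 1.5% Pluronic F108 vehicle; the study ended at day 60. Tumor weight was taken as (w2l)/2. Mice were euthanized at 2.0 g, and MDS was derived from calculated time to endpoint.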

A-375 [11] = test: The antitumor activity shown by the compound against A375 human melanoma xenografts growing in nude mice (75 mg/kg, i.p.) in terms of mean day of survival; format: functional, Mus musculus; summary of the method: as §2
CaM kinase II = CaM kinase II (Homo sapiens, UniProt Q13557+Q13555+Q13554+Q9UQM7); test: Inhibition of calcium/calmodulin-dependent protein kinase type II; format: protein assay
[12] = molecular target: Mitogen-activated protein kinase 1 (Homo sapiens, UniProt P28482); test: Inhibition of mitogen-activated protein kinase; summary of the method: as §1
[13] = molecular target: Protein kinase C beta type (Homo sapiens, UniProt P05771); test: Inhibition of protein kinase C beta activity; summary of the method: as §1
[14] = Inhibition of platelet-derived growth factor receptor; summary of the method: as §1
[15] = molecular target: Cyclin-dependent kinase 4/cyclin D1 (Homo sapiens, UniProt P11802); test: Inhibition of cyclin dependent kinase 4-cyclinD1; format: protein-complex assay; summary of the method: as §1

Chain of Mitogen-activated protein kinase 1 (P28482 whole entry): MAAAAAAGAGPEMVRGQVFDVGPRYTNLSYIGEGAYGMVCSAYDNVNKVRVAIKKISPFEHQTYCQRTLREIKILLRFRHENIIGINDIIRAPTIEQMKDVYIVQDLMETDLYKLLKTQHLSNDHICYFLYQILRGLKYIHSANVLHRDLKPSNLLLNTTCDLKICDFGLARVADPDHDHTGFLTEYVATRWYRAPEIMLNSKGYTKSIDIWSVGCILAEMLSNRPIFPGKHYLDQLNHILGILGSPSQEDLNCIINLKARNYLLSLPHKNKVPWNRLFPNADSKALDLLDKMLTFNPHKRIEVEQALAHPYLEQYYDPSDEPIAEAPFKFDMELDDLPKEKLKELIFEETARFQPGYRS
Chain of Casein kinase II (P67870 whole entry): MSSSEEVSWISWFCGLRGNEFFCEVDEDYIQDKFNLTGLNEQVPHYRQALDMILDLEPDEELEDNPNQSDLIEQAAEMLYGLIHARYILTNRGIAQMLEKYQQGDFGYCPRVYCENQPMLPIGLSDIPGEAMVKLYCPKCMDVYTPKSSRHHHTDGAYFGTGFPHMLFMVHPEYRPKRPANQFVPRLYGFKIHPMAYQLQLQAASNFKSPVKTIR
Chain of Casein kinase II (P68400 whole entry): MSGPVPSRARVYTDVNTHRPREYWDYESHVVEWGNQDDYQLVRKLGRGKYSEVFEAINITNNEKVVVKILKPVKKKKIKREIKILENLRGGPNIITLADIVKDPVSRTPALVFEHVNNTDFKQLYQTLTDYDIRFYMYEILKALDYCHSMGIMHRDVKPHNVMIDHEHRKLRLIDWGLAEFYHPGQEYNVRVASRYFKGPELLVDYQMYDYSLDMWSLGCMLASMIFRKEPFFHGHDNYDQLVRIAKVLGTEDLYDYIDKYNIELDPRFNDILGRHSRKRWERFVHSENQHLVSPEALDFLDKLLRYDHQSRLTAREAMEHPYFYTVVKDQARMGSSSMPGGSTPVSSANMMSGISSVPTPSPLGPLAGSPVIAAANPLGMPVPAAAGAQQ
Chain of Casein kinase II (P19784 whole entry): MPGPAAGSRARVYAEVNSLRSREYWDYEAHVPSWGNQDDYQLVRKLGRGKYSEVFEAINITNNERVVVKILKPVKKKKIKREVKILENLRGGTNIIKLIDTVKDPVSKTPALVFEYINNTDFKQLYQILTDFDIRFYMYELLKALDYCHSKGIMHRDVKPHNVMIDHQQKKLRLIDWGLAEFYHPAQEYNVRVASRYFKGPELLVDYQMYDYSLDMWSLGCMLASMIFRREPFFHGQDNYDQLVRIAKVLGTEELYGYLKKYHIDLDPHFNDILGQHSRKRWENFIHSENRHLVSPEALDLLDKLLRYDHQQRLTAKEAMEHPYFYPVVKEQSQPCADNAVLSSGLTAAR
T1 sequence (P35968 whole entry): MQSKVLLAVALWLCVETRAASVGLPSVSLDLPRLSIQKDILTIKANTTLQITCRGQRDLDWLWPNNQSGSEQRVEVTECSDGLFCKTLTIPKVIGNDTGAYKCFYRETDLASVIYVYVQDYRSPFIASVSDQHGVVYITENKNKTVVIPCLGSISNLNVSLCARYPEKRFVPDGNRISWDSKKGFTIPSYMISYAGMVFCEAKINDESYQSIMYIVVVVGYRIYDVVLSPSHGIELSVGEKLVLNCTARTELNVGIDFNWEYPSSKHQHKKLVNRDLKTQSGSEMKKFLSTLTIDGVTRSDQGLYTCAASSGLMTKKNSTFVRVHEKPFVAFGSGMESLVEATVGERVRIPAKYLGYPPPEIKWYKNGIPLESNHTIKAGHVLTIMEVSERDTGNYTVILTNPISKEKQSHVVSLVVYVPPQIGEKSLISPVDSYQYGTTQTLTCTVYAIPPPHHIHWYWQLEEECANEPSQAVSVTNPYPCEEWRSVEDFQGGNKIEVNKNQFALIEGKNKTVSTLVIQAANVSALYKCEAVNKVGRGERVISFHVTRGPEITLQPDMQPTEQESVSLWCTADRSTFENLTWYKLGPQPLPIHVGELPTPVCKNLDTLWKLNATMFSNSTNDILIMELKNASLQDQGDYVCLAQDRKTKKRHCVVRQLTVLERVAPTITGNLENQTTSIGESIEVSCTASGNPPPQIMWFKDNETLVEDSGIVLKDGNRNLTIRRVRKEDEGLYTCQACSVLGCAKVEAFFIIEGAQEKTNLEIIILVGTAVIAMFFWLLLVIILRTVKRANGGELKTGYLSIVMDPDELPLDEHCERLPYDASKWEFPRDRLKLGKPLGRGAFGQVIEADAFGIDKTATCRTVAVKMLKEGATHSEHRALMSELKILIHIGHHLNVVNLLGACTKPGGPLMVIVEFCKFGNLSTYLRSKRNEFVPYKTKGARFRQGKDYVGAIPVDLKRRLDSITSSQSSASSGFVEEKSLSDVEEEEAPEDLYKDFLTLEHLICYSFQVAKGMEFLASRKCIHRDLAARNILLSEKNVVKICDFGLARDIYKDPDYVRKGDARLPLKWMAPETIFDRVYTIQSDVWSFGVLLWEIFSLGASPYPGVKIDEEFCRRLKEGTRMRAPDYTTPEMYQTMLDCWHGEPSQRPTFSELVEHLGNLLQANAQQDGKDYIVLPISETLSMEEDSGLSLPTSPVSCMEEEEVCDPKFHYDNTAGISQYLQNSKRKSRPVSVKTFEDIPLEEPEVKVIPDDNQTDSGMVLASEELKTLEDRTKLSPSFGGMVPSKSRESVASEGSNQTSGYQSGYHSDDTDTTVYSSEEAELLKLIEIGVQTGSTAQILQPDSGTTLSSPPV
Chain of Insulin receptor (P06213 28-758 limits assumed): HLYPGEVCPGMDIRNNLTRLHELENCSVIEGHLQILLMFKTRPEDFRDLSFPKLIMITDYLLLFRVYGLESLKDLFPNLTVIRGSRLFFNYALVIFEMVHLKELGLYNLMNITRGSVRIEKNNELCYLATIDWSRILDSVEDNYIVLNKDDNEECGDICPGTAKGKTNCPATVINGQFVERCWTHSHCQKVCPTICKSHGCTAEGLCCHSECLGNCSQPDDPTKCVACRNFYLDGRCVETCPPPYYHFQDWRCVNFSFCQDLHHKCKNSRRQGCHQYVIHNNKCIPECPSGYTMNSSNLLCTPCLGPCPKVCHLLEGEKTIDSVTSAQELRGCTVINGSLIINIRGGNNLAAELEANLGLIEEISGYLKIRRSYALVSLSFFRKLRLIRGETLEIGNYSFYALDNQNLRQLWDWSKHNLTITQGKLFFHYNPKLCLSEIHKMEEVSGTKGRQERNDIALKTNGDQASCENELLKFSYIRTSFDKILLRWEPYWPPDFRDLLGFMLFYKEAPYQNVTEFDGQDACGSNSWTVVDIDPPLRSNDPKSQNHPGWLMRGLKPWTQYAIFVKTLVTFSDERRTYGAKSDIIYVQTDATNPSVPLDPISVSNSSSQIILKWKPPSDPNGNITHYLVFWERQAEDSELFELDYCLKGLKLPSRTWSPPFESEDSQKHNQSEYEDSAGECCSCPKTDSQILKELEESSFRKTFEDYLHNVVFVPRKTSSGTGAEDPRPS
Chain of Insulin receptor (P06213 763-1382 limits assumed): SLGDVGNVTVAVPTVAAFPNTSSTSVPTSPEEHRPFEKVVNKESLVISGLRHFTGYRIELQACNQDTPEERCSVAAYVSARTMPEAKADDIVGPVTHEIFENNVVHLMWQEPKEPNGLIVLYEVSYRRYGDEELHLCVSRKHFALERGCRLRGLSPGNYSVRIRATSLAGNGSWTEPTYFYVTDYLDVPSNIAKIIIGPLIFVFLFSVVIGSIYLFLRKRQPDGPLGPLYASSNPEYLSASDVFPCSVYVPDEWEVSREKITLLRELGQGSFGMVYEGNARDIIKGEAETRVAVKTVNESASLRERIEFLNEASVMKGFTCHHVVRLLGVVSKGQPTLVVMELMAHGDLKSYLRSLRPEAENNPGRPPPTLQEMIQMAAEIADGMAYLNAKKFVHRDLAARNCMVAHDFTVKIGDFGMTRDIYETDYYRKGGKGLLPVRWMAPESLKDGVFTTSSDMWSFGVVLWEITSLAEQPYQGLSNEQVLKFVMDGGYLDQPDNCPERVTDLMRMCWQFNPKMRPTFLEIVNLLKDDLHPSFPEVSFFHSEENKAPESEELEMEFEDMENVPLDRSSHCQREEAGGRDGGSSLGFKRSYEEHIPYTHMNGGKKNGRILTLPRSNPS
Chain of Protein kinase C beta type (P05771 whole entry): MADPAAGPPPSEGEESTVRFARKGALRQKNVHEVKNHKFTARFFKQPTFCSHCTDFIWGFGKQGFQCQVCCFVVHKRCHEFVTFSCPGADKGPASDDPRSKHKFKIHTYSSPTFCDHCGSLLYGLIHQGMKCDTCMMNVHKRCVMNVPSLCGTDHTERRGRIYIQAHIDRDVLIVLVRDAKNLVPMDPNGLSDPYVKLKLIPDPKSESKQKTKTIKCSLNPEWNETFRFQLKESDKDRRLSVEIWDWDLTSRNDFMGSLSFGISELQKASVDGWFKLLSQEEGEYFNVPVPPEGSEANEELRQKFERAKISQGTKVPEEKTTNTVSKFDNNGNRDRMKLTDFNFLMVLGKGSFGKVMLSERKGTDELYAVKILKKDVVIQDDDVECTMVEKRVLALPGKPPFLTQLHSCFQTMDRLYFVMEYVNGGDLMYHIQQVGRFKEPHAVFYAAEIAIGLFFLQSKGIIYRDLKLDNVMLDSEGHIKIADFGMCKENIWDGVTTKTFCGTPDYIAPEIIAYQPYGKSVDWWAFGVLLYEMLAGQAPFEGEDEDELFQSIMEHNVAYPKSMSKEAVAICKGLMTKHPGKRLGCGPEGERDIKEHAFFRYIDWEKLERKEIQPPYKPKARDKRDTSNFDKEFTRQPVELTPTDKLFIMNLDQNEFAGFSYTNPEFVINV

SMILES	IC50 [7] [µM]	IC50 [8] [nM]	IC50 [9] [nM]	also measured
OCCCCNc1cncc(-c2cncc(Nc3cccc(Cl)c3)n2)c1	> 10	63	63.1	IC50 (MRC5): 3.61 µM; IC50 [1]: > 10 µM; IC50 (Insulin receptor): > 10 µM; IC50 [2]: > 10 µM; IC50 (Casein kinase II): > 10 µM; MDS (A-375 [10]): 24; MDS (A-375 [11]): 29.2; IC50 [3]: 4.02 µM; IC50 (CaM kinase II): > 10 µM; IC50 [12]: > 10 µM; IC50 (HASMC): 3.23 µM; IC50 (HUVEC [4]): 1170 nM; IC50 (A-375 [5]): 6.08 µM; IC50 (HCT-116): > 10 µM; IC50 (HeLa): 5.56 µM; IC50 (HUVEC [6]): 63 nM; IC50 [13]: > 10 µM
Clc1cccc(Nc2cncc(-c3cncc(NCCCc4cccnc4)c3)n2)c1	–	76	75.9	IC50 (MRC5): 3.38 µM; IC50 (Insulin receptor): > 10 µM; IC50 [2]: > 10 µM; IC50 (Casein kinase I): > 10 µM; IC50 (Casein kinase II): > 10 µM; IC50 [14]: 876 nM; IC50 [3]: 0.318 µM; IC50 [12]: > 10 µM; IC50 (HASMC): 6.15 µM; IC50 (HUVEC [4]): 1670 nM; IC50 (A-375 [5]): 2.96 µM; IC50 (HCT-116): 5.05 µM; IC50 (HeLa): 3.06 µM; IC50 (HUVEC [6]): 86 nM
OCCCNc1cnc(Cl)c(-c2cncc(Nc3cccc(Cl)c3)n2)c1	> 10	> 10000	–	–
Clc1ccc(Nc2cncc(-c3cncc(NCCCc4ccncc4)c3)n2)cc1Cl	> 10	189	191	–
Nc1ncc(NCCCO)cc1-c1cncc(Nc2cccc(Cl)c2)n1	> 10	1360	1350	–
CN1CCN(CCCNc2cncc(-c3cncc(Nc4cccc(Cl)c4)n3)c2)CC1	> 10	123	123	–
OCCCNc1cncc(-c2cncc(Nc3cccc(F)c3)n2)c1	> 10	168	170	–
Clc1ccc(Nc2cncc(-c3cncc(NCCCc4ccncc4)c3)n2)cc1	> 10	1000	1000	–
Clc1cccc(Nc2cncc(-c3cncc(NCCOc4ccccc4)c3)n2)c1	> 10	> 10000	–	–
Clc1cccc(Nc2cncc(-c3cncc(NCCCc4ccccc4)c3)n2)c1	> 10	2280	2290	–
COCC(=O)Nc1cncc(-c2cncc(Nc3cccc(Cl)c3)n2)c1	> 10	303	302	–
CN(C)CCNc1cncc(-c2cncc(Nc3cccc(Cl)c3)n2)c1	> 10	105	105	IC50 (MRC5): 2.91 µM; IC50 [1]: 3.96 µM; IC50 (Insulin receptor): > 10 µM; IC50 [2]: > 10 µM; IC50 [15]: > 10 µM; IC50 (Casein kinase I): > 10 µM; IC50 (Casein kinase II): > 10 µM; IC50 [14]: > 10000 nM; MDS (A-375 [10]): 22.4; MDS (A-375 [11]): 28.9; IC50 [3]: > 10 µM; IC50 (CaM kinase II): > 10 µM; IC50 [12]: > 10 µM; IC50 (HASMC): 2.77 µM; IC50 (HUVEC [4]): 877 nM; IC50 (A-375 [5]): 3.72 µM; IC50 (HCT-116): 8.58 µM; IC50 (HeLa): > 10 µM; IC50 (HUVEC [6]): 59 nM; IC50 [13]: > 10 µM
Clc1cccc(Nc2cncc(-c3cncc(NCCCN4CCOCC4)c3)n2)c1	> 10	180	182	–
Nc1cncc(-c2cncc(Nc3cccc(Cl)c3)n2)c1	> 10	1160	1150	–
O=C(COCc1ccccc1)Nc1cncc(-c2cncc(Nc3cccc(Cl)c3)n2)c1	> 10	> 10000	–	–
COc1cccc(Nc2cncc(-c3cncc(NCCCO)c3)n2)c1	> 10	740	741	–
O=C(CCCNc1cncc(-c2cncc(Nc3cccc(Cl)c3)n2)c1)N1CCCCC1	> 10	610	617	–
COCCC(=O)Nc1cncc(-c2cncc(Nc3cccc(Cl)c3)n2)c1	> 10	593	589	–
CN(C)CCCNc1cncc(-c2cncc(Nc3cccc(Cl)c3)n2)c1	> 10	135	135	–
OCCCNc1cncc(-c2cncc(Oc3cccc(Cl)c3)n2)c1	> 10	> 10000	–	–
Clc1cccc(Nc2cncc(-c3cncc(NCCCc4ccncc4)c3)n2)c1	> 10	76	75.9	–
O=C(CO)Nc1cncc(-c2cncc(Nc3cccc(Cl)c3)n2)c1	> 10	346	347	–
Clc1cccc(Nc2cncc(-c3cncc(NCCCn4cccn4)c3)n2)c1	> 10	94	93.3	IC50 (MRC5): 3.61 µM; IC50 (Insulin receptor): > 10 µM; IC50 [2]: > 10 µM; IC50 (Casein kinase I): 5.6 µM; IC50 (Casein kinase II): 8.1 µM; IC50 [3]: 0.606 µM; IC50 (CaM kinase II): > 10 µM; IC50 [12]: > 10 µM; IC50 (HASMC): 3 µM; IC50 (HUVEC [4]): 1390 nM; IC50 (A-375 [5]): 2.84 µM; IC50 (HCT-116): 5.24 µM; IC50 (HeLa): 3.5 µM; IC50 (HUVEC [6]): 120 nM
Clc1cccc(Nc2cncc(-c3cncc(NCCCn4cncn4)c3)n2)c1	> 10	67	67.6	IC50 (MRC5): 6.72 µM; IC50 (Insulin receptor): > 10 µM; IC50 [2]: > 10 µM; IC50 (Casein kinase I): 6.5 µM; IC50 (Casein kinase II): 7.2 µM; IC50 [3]: 0.196 µM; IC50 [12]: > 10 µM; IC50 (HASMC): 2.98 µM; IC50 (HUVEC [4]): 1070 nM; IC50 (A-375 [5]): 5.16 µM; IC50 (HCT-116): > 10 µM; IC50 (HeLa): 6.06 µM; IC50 (HUVEC [6]): 57 nM

More lines, main results first:

IC50 [7] [µM]	IC50 [8] [nM]	IC50 [9] [nM]	SMILES	also measured
> 10	–	–	OCCCNc1cncc(-c2cncc(Nc3cccc(Cl)c3)n2)c1	IC50 (MRC5): 6.6 µM; IC50 [1]: > 10 µM; IC50 [2]: > 10 µM; IC50 (Casein kinase I): > 10 µM; IC50 ([3]; read-out: IC50): 0.478 µM; IC50 (HASMC): 3.87 µM; IC50 (HUVEC [4]): 1680 nM; IC50 (A-375 [5]): > 10 µM; IC50 (HCT-116): > 10 µM; IC50 (HeLa): > 10 µM; IC50 (HUVEC [6]): 164 nM
> 10	2380	2400	O=C(NCCCO)c1cncc(-c2cncc(Nc3cccc(Cl)c3)n2)c1	–
> 10	> 10000	–	O=C(COc1ccccc1)Nc1cncc(-c2cncc(Nc3cccc(Cl)c3)n2)c1	–
> 10	1010	1000	OCCCNc1cncc(-c2cncc(Nc3ccccc3Cl)n2)c1	–
10	266	263	Clc1cccc(Nc2cncc(-c3cncc(NCCCCc4ccncc4)c3)n2)c1	–
> 10	275	275	OCCNc1cncc(-c2cncc(Nc3cccc(Cl)c3)n2)c1	–
> 10	391	389	Clc1cccc(Nc2cncc(-c3cncc(NCC4CCOCC4)c3)n2)c1	–
> 10	1050	1050	OCCCNc1cncc(-c2cncc(NCc3ccccc3)n2)c1	–
> 10	251	251	OCCCNc1cnc(F)c(-c2cncc(Nc3cccc(Cl)c3)n2)c1	–
> 10	> 10000	–	CN(C)c1ccc(C(=O)Nc2cncc(-c3cncc(Nc4cccc(Cl)c4)n3)c2)cc1	–
5.62	236	234	Clc1cccc(Nc2cncc(-c3cncc(NCCCN4CCNCC4)c3)n2)c1	–
5.38	399	398	Clc1cccc(Nc2cncc(-c3cncc(NCCCN4CCCCC4)c3)n2)c1	–
5.22	568	575	O=C(O)CCCNc1cncc(-c2cncc(Nc3cccc(Cl)c3)n2)c1	–
3.69	4300	4270	CN(C)CCNC(=O)c1cncc(-c2cncc(Nc3cccc(Cl)c3)n2)c1	–
